# Assay outcomes (PubChem)
# Only some compounds are listed: those with a hit (about 3.7% of all), similar ones and a draw of the others.
# KCNK9 block: blocks the human KCNK9 two-pore domain potassium channel; actives 1.2% (n = 310,000); B-score at 10 µM; AID 488922; HEK293 KCNK9, FluxOR thallium flux fluorescence; active compounds read low; Q9NPC2;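 active = ratio B-score over 3 SD below the library mean, with starting fluorescence within 5 SD of its mean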;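 also: negative B-score means less thallium flux so channel inhibition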
# KCNK3 block: human KCNK3 channel inhibition, primary screen; O14649; CHO-KCNK3 thallium flux, FluxOR fluorescence; active compounds read low; B-score at 10 µM; actives 0.84% (n = 340,000); AID 602410;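 active = B-score under library mean minus 4 SD, starting fluorescence ratio at most library mean plus 5 SD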;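 also: more negative B-score means stronger inhibition of thallium flux through KCNK3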
# KCNQ1 inh: human KCNQ1 channel inhibition | B-score at 10 µM | AID 2642 | CHO-K1 KCNQ1, FluxOR thallium flux fluorescence; active compounds read high | actives 1.3% (n = 310,000) | P51787;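 active = compounds whose thallium flux B-score, printed positive for inhibition, exceeds three library SD while starting fluorescence stays within three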;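 also: channel opened by potassium depolarization with thallium stimulus after 20 min compound exposure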
# Kir21 inh: Kir2.1 (mouse) channel inhibition | B-score at 10 µM | actives 0.85% (n = 310,000) | P35561 | AID 1672 | HEK293-Kir2.1, FluxOR thallium flux fluorescence; active compounds read low;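 active = fluorescence ratio B-score at or below minus 3 SD of library scores, with starting-brightness B-score within 2 SD, cut at about -4.2 in these data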;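 also: channel flux triggered by added potassium and thallium sulfate stimulus; B-score of peak minus minimum fluorescence over baseline after thallium stimulus; more negative B-score means stronger Kir2.1 block with less thallium influx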
# Target sequence (P35561 whole entry, looked up): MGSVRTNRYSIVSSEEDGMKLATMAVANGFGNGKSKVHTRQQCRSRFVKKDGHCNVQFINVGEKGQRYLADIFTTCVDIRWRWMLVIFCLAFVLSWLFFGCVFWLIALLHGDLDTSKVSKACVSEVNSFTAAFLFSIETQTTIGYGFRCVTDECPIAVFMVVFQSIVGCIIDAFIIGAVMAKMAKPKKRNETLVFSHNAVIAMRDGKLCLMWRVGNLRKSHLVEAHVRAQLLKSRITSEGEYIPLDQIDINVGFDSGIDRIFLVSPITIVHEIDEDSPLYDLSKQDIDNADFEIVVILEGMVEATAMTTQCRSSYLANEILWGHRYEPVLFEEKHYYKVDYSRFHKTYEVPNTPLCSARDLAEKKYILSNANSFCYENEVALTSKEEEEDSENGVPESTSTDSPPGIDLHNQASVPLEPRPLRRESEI
# hERG rescue: hERG (human) protection from proarrhythmic block | Q12809 | CHO-hERG, FluxOR thallium flux, dofetilide IC70 present | activation (rescue from dofetilide block), less the hit threshold, % at 10 µM | actives 0.51% (n = 310,000) | AID 1511;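 active = activation above the mean of controls blocked by dofetilide plus 5 SD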;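 also: thallium influx through hERG after potassium depolarization seen as dye fluorescence rise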
# KCNQ1 pot: human KCNQ1 channel potentiation or activation; AID 2648; B-score at 10 µM; CHO-K1 KCNQ1, thallium flux FluxOR fluorescence; active compounds read high; P51787; actives 0.35% (n = 310,000);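 active = fluorescence ratio B-score, a plate-corrected score, at least three library SD, with initial intensity B-score within 5 SD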
#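 Test system: CHO-K1 cells stably expressing KCNQ1 / Medium: assay buffer / Also added: depolarizing K+/Tl+ stimulus, K2SO4 and Tl2SO4 each 12.5 mM in 5x stock / Incubation: 90 min dye loading and 20 min compound exposure, both at room temperature / Signal: thallium influx via FluxOR fluorescence, kinetic imaging / Evaluation: B score of baseline-normalized fluorescence ratio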
# KCNK9 inh conf: human KCNK9 inhibitor confirmation; shares compounds with KCNK9 block; HEK293 KCNK9 cells, FluxOR thallium flux fluorescence; inhibition, % at 10 µM; actives 43% (n = 4,900); AID 492992;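 active = thallium signal inhibited by more than 5 SD of the compound-free buffer control wells, on both duplicate plates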
# Kir2-1 spec: mouse Kir2.1 off-target activity of KCNK9 modulators; shares compounds with KCNK9 block; Kir2.1 cells, FluxOR thallium flux fluorescence; inhibition, % at 10 µM; actives 4% (n = 4,900);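 active = thallium signal drop more than 5 SD beyond the mean of the no-compound control wells, seen in both duplicate plates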;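 also: signal is fluorescence rise after thallium addition divided by baseline fluorescence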
# HEK293 Tl ctr: non-induced cell nonspecific activity of KCNK9 modulators; non-induced KCNK9-HEK293, FluxOR thallium flux; inhibition, % at 10 µM; shares compounds with KCNK9 block; actives 40% (n = 4,900);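 active = thallium signal drop beyond 5 SD of the untreated control mean, on both duplicate plates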
# Numbers stand for hits; - = inactive; . = no result shown.
SMILES,KCNK9 block,KCNK3 block,KCNQ1 inh,Kir21 inh,hERG rescue,KCNQ1 pot,KCNK9 inh conf,Kir2-1 spec,HEK293 Tl ctr
Cc1ccccc1OCC(=O)NNC(=O)c1ccoc1C,.,-,.,.,.,.,.,.,.
O=C(C[C@H]1C/C=C\CC[C@H](Cc2ccc(F)cc2)C(=O)OC[C@@H]2CCCN2C1=O)N[C@H](CO)Cc1ccccc1,.,-,.,.,.,.,.,.,.
CCOc1cc(C(=O)NCCCn2ccnc2)cc(OCC)c1OCC,-,-,-,-,-,-,.,.,.
Cn1cc(CN2CCCC(C(=O)c3cc(F)ccc3F)C2)c2ccccc21 (stereo not drawn),-,-,-,-,-,-,-,-,-
CN1CCN(C(=O)c2cc(COc3c(F)cccc3F)on2)CC1c1ccccc1 (stereo not drawn),-,-,-,-,-,-,-,-,-
O=C(NCCOc1cccnc1)C1CCC(=O)N(Cc2ccccc2F)C1 (stereo not drawn),-,-,-,-,-,-,.,.,.
CCN(CC)CCNC(=S)Nc1ccc2nc(N3CCCC3)cc(C)c2c1,-9.4,-,-,-,-,-,-,-,-
C[C@H](NC(=O)c1ccccc1Cl)C(=O)NCc1cccs1,-,-,-,-,-,-,.,.,.
COc1ccccc1N1CCN(c2nc(C)nc3c2oc2ccccc23)CC1,-14.3,-9.01,-,-,-,-,-,-,32.0%
Oc1ccc(N=Nc2ccc3c(c2)OCCO3)c2ncccc12,-,-,-,-,29.5,15,-,-,-
Cc1cccc(CN2C(=O)/C(=C\c3ccc(C(=O)NCCCN4CCN(C)CC4)cc3)Oc3ccccc32)c1,-,-,-,-,-,-,.,.,.
CCCn1c(=O)c2[nH]c(-c3ccc(S(=O)(=O)O)cc3)nc2n(CCC)c1=O,.,-,.,.,.,.,.,.,.
CC(C)c1ccc(/C=C2\SC(=O)N(CC(=O)NC3C=CS(=O)(=O)C3)C2=O)cc1 (stereo not drawn),-,-,-,-,-,-,.,.,.
COc1ccccc1/C=C(/CC(=O)NCc1ccccc1)c1nc2ccccc2s1,-9.7,-,-,-,-,-,70%,-,-
CSCCC(NS(=O)(=O)c1ccc(C)cc1)C(=O)NC1CCCCCC1 (stereo not drawn),-,-,-,-,-,-,.,.,.
c1ccc(Cc2noc(CN3CCN(Cc4ccc5c(c4)OCO5)CC3)n2)cc1,-,-,-,-,-,-,-,-,-
O=C(COC(=O)c1cccnc1Cl)NCCc1ccc(F)cc1,.,-,.,.,.,.,.,.,.
CCN(CC)c1nc(N)c2c(N)nc3c(c2c1C#N)CC(c1ccccc1)O3 (stereo not drawn),-,-,-,-,-,-,.,.,.
C[C@]12CCC[C@H](O1)c1c(cc3c(c1O)C(=O)c1c(O)cc(O)cc1C3=O)O2,-12,-10,14,-,-,-,58%,-,42%
CCOC(=O)C1(CCOc2ccccc2)CCN(Cc2ccc(O)cc2)CC1,-,-,-,-,-,-,.,.,.
O=c1ccc2c(o1)/C(=C/C=C(Cl)Cl)CCC2,-12.4,-,-,-,-,-,41.5%,-,35.5%
CCc1ccc2[nH]c(O)c(N=NC3=NC(=O)CS3)c2c1,-,-,-,-,-,-,.,.,.
CC(C)c1ccc(N=C(N)N=C(N)N)cc1,-,-,-,-,-,-,.,.,.
O=S(=O)(c1ccc(S(=O)(=O)N2CCC(O)CC2)cc1)N1CCCC1,-,-,-,-,-,-,.,.,.
CC(=O)NC(Cc1ccc(F)cc1)C(=O)NC1CCN(C(=O)Nc2ccccc2C)CC1 (stereo not drawn),-,-,-,-,-,-,.,.,.
SMILES,KCNK9 block,KCNK3 block,KCNQ1 inh,Kir21 inh,hERG rescue,KCNQ1 pot,KCNK9 inh conf,Kir2-1 spec,HEK293 Tl ctr
CCOC(=O)c1c(NC(=O)CSc2c[nH]c3ccccc23)sc2c1CCC2,-,-,-,-,-,-,-,-,-
CCC(O)c1c(-c2ccccc2)nn(C)c1Cl (stereo not drawn),-,-,-,-,-,-,.,.,.
CC1(C)C=Cc2c(c3c(c4c(=O)c(-c5ccc(O)cc5)coc24)OC(C)(C)CC3)O1,-10,-,-,-,-,-,50%,-,26%
O=C(CSc1nc2ccccc2c(=O)n1-c1ccccc1)c1cccc([N+](=O)[O-])c1,-,-,-,-,-,-,.,.,.
O=C1c2cc(Br)ccc2N(Cc2ccc(Br)cc2)S(=O)(=O)C1c1cc(Cl)c(Cl)cc1[N+](=O)[O-] (stereo not drawn),.,-,.,.,.,.,.,.,.
Cc1ccc(N(C(=O)c2csnn2)C(C(=O)NC2CCCCC2)c2cccnc2)cc1C (stereo not drawn),-,-,-,-,-,-,.,.,.
COc1ccccc1N1CCN(/N=C/C=C\c2ccccc2[N+](=O)[O-])CC1,-,-,-,-,-,-,-,-,-
Cc1ccc(OCCCCN(C)Cc2ccccc2)c(Br)c1,-,-,-,-13,-,-,-,80%,-
O=C(CSC1=NCCN1)Nc1cccc(C(F)(F)F)c1,-9.9,-,-,-,-,-,32%,-,24%
COC(=O)[C@@](C)(O)C1(C(=O)SC(C)(C)C)CC1,-,-,-,-,-,-,.,.,.
Cc1nnsc1C(=O)N1CCN(c2ccc(C#N)cn2)CC1,-,-,-,-,-,-,.,.,.
O=C(O)c1cccc(CSc2nc(-c3ccccc3)cc(C(F)(F)F)n2)c1,-,-,-,-,-,-,.,.,.
COc1ccc(Br)cc1/C=C/C(=O)OCC(=O)NCCc1ccc(S(N)(=O)=O)cc1,.,-,.,.,.,.,.,.,.
O=C(c1ccc(Cl)c(S(=O)(=O)N2CCCCCC2)c1)N1CCN(c2ccccn2)CC1,-,-,-,-,-,-,-,-,-
O=C(N/N=C/c1c[nH]c2ccc(Br)cc12)c1ccn(Cc2ccc(Cl)cc2)n1,-14.9,-,-,-,-,-,49.0%,-,-
CC1(NC(=O)CC(c2ccccc2)(c2ccccc2)c2ccccc2)CCN(Cc2ccc(-c3ccccc3)cc2)C1=O (stereo not drawn),.,-,.,.,.,.,.,.,.
O=C(CN1CCN(c2cccc(C(F)(F)F)c2)CC1)Nc1cccc(C(F)(F)F)c1,-,-,9,-,-,-,-,-,-
COc1ccc(-n2nc([N+](=O)[O-])c(=NCCc3ccc(C)cc3)n2O)cc1,-,-,-,-,-,-,-,-,-
CCCCCCCCNc1nc(Cl)nc(NCc2ccco2)n1,-,-,-,-,-,-,.,.,.
COc1ccc(Cl)cc1NC(=O)CN1C(=O)NC(Cc2c[nH]c3ccccc23)C1=O (stereo not drawn),.,-,.,.,.,.,.,.,.
